# A1 inh: inhibitors of the anti-apoptotic protein A1, read as caspase activation | MEF A1-2A-BIM cells, Caspase-Glo 3/7 luminescence, 3 h; percent of clofoctol response, vehicle zero | hit rate 0.066% among 330,000 | caspase activation, % (concentration not given with the values);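 active means over half of replicate activation scores above 10%, or exactly half above 10 with the replicate mean above 10; inconclusive means replicate mean below 10 yet half the replicates above 10; inactive means over half of replicates below 10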
# EBNA-1 inhibitor: blocks EBNA-1 binding to DNA; EBNA-1 DNA binding, fluorescence polarization; inhibition, % at 14.8 µM; hit rate 0.34% among 300,000; AID 1950; in the data active means inhibition above about 28%
# ZTA DNA inh: counter-screen for EBNA-1 inhibitors: inhibitors of Epstein-Barr virus ZTA. hit rate 0.15% among 320,000. P03206. ZTA-DNA binding, fluorescence polarization. AID 2234. inhibition, % at 11 µM; in the data active means inhibition above about 33%
# HNF4A DNA FP: change in binding of human HNF4 alpha to DNA; P41235; HNF4a-FITC DNA binding, fluorescence polarization, 1 h; activity change, % at 10 µM; hit rate 0.3% among 360,000; AID 1224865; in the data active means activity change above about 30%, passing the limit was not always enough
# Target sequence (P41235 whole entry, looked up): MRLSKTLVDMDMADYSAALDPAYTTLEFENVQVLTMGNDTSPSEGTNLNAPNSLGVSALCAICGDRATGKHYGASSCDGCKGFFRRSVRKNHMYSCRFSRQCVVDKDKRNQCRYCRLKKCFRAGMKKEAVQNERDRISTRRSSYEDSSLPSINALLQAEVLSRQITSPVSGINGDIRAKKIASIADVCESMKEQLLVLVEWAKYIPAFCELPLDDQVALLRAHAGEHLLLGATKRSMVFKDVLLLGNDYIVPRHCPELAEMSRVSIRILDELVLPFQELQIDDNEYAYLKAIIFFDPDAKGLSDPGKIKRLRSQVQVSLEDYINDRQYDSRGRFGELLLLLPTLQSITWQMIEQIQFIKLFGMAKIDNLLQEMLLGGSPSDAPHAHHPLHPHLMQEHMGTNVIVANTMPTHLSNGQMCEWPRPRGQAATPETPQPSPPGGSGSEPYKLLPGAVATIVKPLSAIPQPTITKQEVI
# CSN deneddyl inh: inhibitors of human CSN-mediated cullin deneddylation; AID 651999; Purified CSN, SCF-Nedd8-OG deneddylation, fluorescence polarization; hit rate 0.38% among 360,000; Q92905; inhibition, % at 12.5 µM;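 active means pattern-corrected inhibition above about 35%, with an unprinted fluorescence ratio check between 0.5 and 1.5, limit read from the data, passing the limit was not always enough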;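 further: 0% = enzyme with substrate and 100% = substrate without enzyme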
#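 test system = HEK293T-derived human Csn5 enzyme | amount = 0.24 nM Csn5 enzyme, final concentration | medium = Tris/NaCl/DTT buffer, pH 7.5 | schedule = 90 min reaction at room temperature | signal = FP | evaluation = inhibition of Csn5 cleavage, % | compound dosing = single dose of 12.5 µM compound with 0.25% DMSO | probe or stimulus = 10 nM SCFSkp2-Nedd8OG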
# LANA-H2A inh: blocks KSHV LANA binding to histone H2A/H2B. Q9QR71. cell-free LANA-H2A/H2B peptide, fluorescence polarization. inhibition, % (test concentration not listed). hit rate 0.6% among 320,000. AID 2629; in the data active means inhibition mostly above about 10%, no sharp cut-off; inactive means mostly below about 6.7%
# EBNA-1 confirm: EBNA-1 (EBV) inhibition, confirmation | Recombinant EBNA-1 DBD, Cy5-DNA fluorescence polarization | hit rate 35% among 830 | shares compounds with EBNA-1 inhibitor | inhibition, % at 14.8 µM;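 active means mean inhibition across replicates above a set limit taken from the earlier primary screen, cut at about 28% in these data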;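 further: plate controls were EBNA-1 protein with DMSO for no effect and wells lacking EBNA-1 for full effect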
# ZTA counter trip: blocks Epstein-Barr virus ZTA in triplicate, EBNA-1 counter-screen; shares compounds with EBNA-1 inhibitor; Zta-ZRE DNA binding, Cy5 fluorescence polarization; inhibition, % at 11.1 µM; 830 tested, under 10 active;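 active means mean inhibition over triplicates above a set limit taken from the primary EBNA-1 screen, cut at about 37% in these data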;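 further: purified full length Zta protein with Cy5 labeled ZRE DNA probe; 0% = Zta with DMSO and 100% = wells lacking Zta protein; inhibitors lower polarization by freeing the labeled DNA probe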
# Starred values were filed as active, the others as inactive; ? = inconclusive; nt = not tested or not shown. Only some compounds are listed: those with a hit (about 1.5% of all), similar ones and a draw of the others.
SMILES,A1 inh,EBNA-1 inhibitor,ZTA DNA inh,HNF4A DNA FP,CSN deneddyl inh,LANA-H2A inh,EBNA-1 confirm,ZTA counter trip
CCOC(=O)c1c(N)sc(C(=O)OCCOC)c1C,0,10,5,0,5,5,nt,nt
COc1cccc(-n2nnc3c(=O)n(Cc4ccc(Br)cc4)cnc32)c1,1,35*,7,1,6,4,7,8
OC(c1ccccc1)(c1ccccc1)c1nccc2ccccc12,nt,nt,nt,1,-2,nt,nt,nt
CCCNC(=O)c1ccc2c(=O)c(O)c(-c3ccc(OC)cc3)[nH]c2c1,0,32*,4,-6,-2,2,-6,7
COc1ccccc1NC(=O)c1ccc(S(=O)(=O)N(C)c2ccccc2OC)cc1,0,nt,nt,1,3,-1,nt,nt
CCOC(=O)c1cnc(SCc2cccc3ccccc23)nc1N,0,105*,0,1,-3,5,6,14
COc1ccccc1NS(=O)(=O)c1ccc(C(=O)N2CCN(c3ccccn3)CC2)cc1,2,nt,nt,3,1,-8,nt,nt
CS(=O)(=O)N1CCN(c2ccc([N+](=O)[O-])c(NCc3ccccc3)c2)CC1,0,-5,1,4,2,-10,nt,nt
CCCCc1nc(SCC(=O)N2CCCCC2)c2c(=O)n(C)c(=O)n(C)c2n1,-1,-2,4,-3,1,-3,nt,nt
Cc1ccc(C)c(NC(=O)Cn2nc(-c3ccccc3)nc2-c2ccccc2)c1,0,50*,11,0,2,3,24,-1
Cc1ccc(NC(=O)CSc2nnc(-c3ccc(S(=O)(=O)N4CCCC4)cc3)o2)cc1C,nt,108*,-11,3,-10,nt,56*,194*
Cc1ccc(S(=O)(=O)Nc2ccccc2C(=O)N2CCCC2)cc1,0,-2,3,1,-4,-6,nt,nt
Nc1c(C(=O)Nc2ccccc2)sc2nc(-c3ccco3)ccc12,-2,54*,19,13,29,-6,59*,11
CC1CCCC(C)N1S(=O)(=O)c1ccc(NC(=O)CCn2cnc3ccccc3c2=O)cc1 (stereo not drawn),-1,48*,-9,-4,9,-3,52*,2
CCOc1ccccc1C(=O)OCC(=O)Nc1cc(S(=O)(=O)N2CCOCC2)ccc1C,nt,nt,11,-4,1,nt,nt,nt
CCOc1ccc(OCC(=O)N(CCC2=CCCCC2)c2c(N)n(Cc3ccccc3)c(=O)[nH]c2=O)cc1,60*,2,9,2,0,2,nt,nt
CCOC(=O)c1c(C)nc(C)c2c(=O)oc3ccccc3c12,1,-6,-11,2,-4,0,nt,nt
COc1ccc(S(=O)(=O)Nc2cccc(S(=O)(=O)N3CCCCCC3)c2)cc1,1,6,0,2,9,0,nt,nt
CCOc1ccc(NC(=O)CCC(=O)O)cc1,0,0,5,9,-5,2,nt,nt
CC(C)CN(C(=O)CN1CCc2ccccc21)c1c(N)n(CC(C)C)c(=O)[nH]c1=O,0,-2,4,32*,16,-10,nt,nt
COc1ccc(-c2onc3ccc(Br)cc23)cc1,0,0,-6,-58,-41,-7,nt,nt
COc1ccc(NC(=O)CON=CC(=O)Nc2ccc(C)cc2)c(OC)c1,0,nt,nt,5,-3,-4,nt,nt
Cc1cccc(N=C2NC(=O)/C(=C/c3cccn3C)S2)c1C,0,2,11,24,16,0,nt,nt
COC(=O)c1ccc(NC(=O)CSc2nn3c(=O)c(C)nnc3s2)cc1,0,11,12,1,-4,-8,nt,nt
COCCOC(=O)c1c(NC(=O)COC(=O)Cc2cccc(OC)c2)sc(C(N)=O)c1C,0,39*,-7,-2,1,1,98*,8
SMILES,A1 inh,EBNA-1 inhibitor,ZTA DNA inh,HNF4A DNA FP,CSN deneddyl inh,LANA-H2A inh,EBNA-1 confirm,ZTA counter trip
COc1cccc(Cn2c(=S)[nH]c3ccc(N4CCOCC4)cc3c2=O)c1,1,29*,-4,-1,-1,1,8,-11
Cc1cc(NC(=O)CSc2nc(-c3ccc(F)cc3)cs2)no1,0,44*,-3,3,-1,1,13,4
Cc1cccc(C)c1NC(=O)C(c1ccc(C#N)cc1)n1c(=O)c(-c2ccco2)nc2ccccc21 (stereo not drawn),nt,nt,nt,23,20,nt,nt,nt
O=C(CSC(=S)N1CCCCC1)Nc1nc(-c2ccccc2)c(-c2ccccc2)o1,0,36*,26,2,2,1,6,-1
CCN1CCc2c(sc(NC(=O)c3ccc(S(=O)(=O)N4CCCC4)cc3)c2C(=O)NC)C1,0,2,11,6,0,-1,nt,nt
CCn1cc(C(=O)OCC(=O)c2ccccc2)c(=O)c2ccc(C)nc21,nt,nt,nt,1,9,nt,nt,nt
O=C(O)C1CCC(CNS(=O)(=O)c2ccccc2)CC1 (stereo not drawn),-1,2,-5,5,-2,3,nt,nt
Cc1cc(Cl)ccc1OCC(=O)NC(=S)Nc1ccccc1N1CCOCC1,1,44*,14,-5,-5,-2,38*,8
O=C(Nc1cc(Cl)cc(Cl)c1)c1ccc(Cn2c(=O)[nH]c3ccsc3c2=O)cc1,0,36*,-2,1,0,-3,29*,-5
C=CCN1C(=O)c2ccc(C(=O)N3CCN(S(=O)(=O)c4cccc(Cl)c4)CC3)cc2C1=O,0,9,6,1,1,2,nt,nt
CC1=CC2=NC(=O)/C(=C\c3ccc(-c4cccc(Cl)c4)o3)C(=N)N2O1,2,29*,10,14,17,5,2,7
COc1cc(NC(=O)c2ccc(C)c([N+](=O)[O-])c2)ccc1NC(=O)c1ccco1,1,51*,-12,nt,nt,4,14,-6
O=C(CSc1nc2ccccc2c(=O)n1-c1ccccc1)N1CCc2ccccc21,1,41*,13,-2,-4,2,38*,0
CN(C)c1ccc(C=c2c3ccccc3n3c2c2ccccc2[n+]3C)cc1,nt,nt,nt,55,114,nt,nt,nt
CC(C)C(C)NC(=O)CSc1nnc(-c2c[nH]c3ccccc23)o1 (stereo not drawn),1,0,4,0,-2,0,nt,nt
Cc1ccc2[nH]c(=O)c(CN(Cc3cccs3)C(=S)NCC3CCCO3)cc2c1 (stereo not drawn),0,44*,9,-2,-13,-3,17,-5
COc1ccc(CNC(=O)CN2C(=O)C3CCCN3c3ncc(Cl)cc32)cc1 (stereo not drawn),0,29*,20,30,-2,-5,-8,-2

# Screening results (PubChem)
